Experimental data published in ChEMBL document CHEMBL1629702, “Berberine-INF55 (5-nitro-2-phenylindole) hybrid antimicrobials: effects of varying the relative orientation of the berberine and INF55 components” (Antimicrob Agents Chemother, 2010).
Active and inactive are the calls of the source. The calls are words filed in the database; no cut-off is given here.

Key:
Staphylococcus aureus [1] = test: Antibacterial activity against NorA-deficient Staphylococcus aureus K1758 after 18 hrs by two fold serial dilution method; format: functional; settings: K1758, 18 h
Summary of the method: (§1)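 Broth inoculated at 10⁵ cells/ml and serial 2-fold compound dilutions, run in triplicate. Incubated 18 h at 37°C, with growth read as absorbance at 600 nm. MIC is the lowest concentration giving complete growth inhibition.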

[2] = molecular target: T1, Quinolone resistance protein NorA (Staphylococcus aureus) (UniProt P0A0J7); test: Inhibition of NorA in Staphylococcus aureus K2378 overexpressing NorA assessed as decrease in Berberine MIC
T1 sequence (whole entry): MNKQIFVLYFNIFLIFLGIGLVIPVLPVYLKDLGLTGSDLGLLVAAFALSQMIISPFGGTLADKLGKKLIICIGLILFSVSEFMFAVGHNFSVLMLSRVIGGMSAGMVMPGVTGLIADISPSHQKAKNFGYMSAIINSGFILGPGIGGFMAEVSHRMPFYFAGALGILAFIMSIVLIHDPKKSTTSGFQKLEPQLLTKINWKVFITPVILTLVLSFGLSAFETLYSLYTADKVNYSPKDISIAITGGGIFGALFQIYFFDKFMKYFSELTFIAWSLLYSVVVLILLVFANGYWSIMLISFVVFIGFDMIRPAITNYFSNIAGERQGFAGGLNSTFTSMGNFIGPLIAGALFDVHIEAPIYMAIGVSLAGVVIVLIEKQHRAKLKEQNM

[3] = molecular target: T1, Quinolone resistance protein NorA (Staphylococcus aureus); test: Inhibition of NorA in Staphylococcus aureus 8325-4 assessed as accumulation of compound at 3 uM by fluorescence assay
Summary of the method: (§2)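 S. aureus was grown at 37°C to OD600 1.5, washed, then energised for 1 h at 37°C in PBS with 10 mM dextrose. Cells were diluted to OD ~0.3 in PBS, and compounds (berberine ± INF55, or hybrids) were added at 3 μM each. DNA-binding fluorescence increase was followed at ex 355/em 517 nm, in arbitrary units, with background subtracted. At least three independent experiments.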

Staphylococcus aureus [4] = test: Antibacterial activity against Staphylococcus aureus K2378 overexpressing NorA after 18 hrs by two fold serial dilution method; format: functional; settings: K2378, 18 h; summary of the method: as §1
Staphylococcus aureus [5] = test: Antibacterial activity against NorA-deficient Staphylococcus aureus K1758 after 18 hrs by two fold serial dilution method in presence of INF55; format: functional, organism-based
Staphylococcus aureus [6] = test: Cellular uptake in NorA-deficient Staphylococcus aureus K1758 assessed as accumulation of compound at 3 uM by fluorescence assay; format: ADME, organism-based; settings: in vivo
Summary of the method: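 K1758 (ΔnorA) cells grown at 37°C to OD600 1.5, washed twice in PBS, then energized 1 h at 37°C with aeration in PBS plus 10 mM dextrose at OD ~0.8. Cells washed again and diluted to OD ~0.3 in PBS. Compound added at 3 μM. DNA-binding fluorescence read at ex 355/em 517 nm, cell-free background subtracted, arbitrary units; ≥3 independent experiments.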

[7] = molecular target: T1, Quinolone resistance protein NorA (Staphylococcus aureus); test: Inhibition of NorA in Staphylococcus aureus 8325-4 assessed as decrease in Berberine MIC
[8] = molecular target: T1, Quinolone resistance protein NorA (Staphylococcus aureus); test: Inhibition of NorA in Staphylococcus aureus K2378 overexpressing NorA assessed as accumulation of compound at 3 uM by fluorescence assay; summary of the method: as §2
[9] = molecular target: T1, Quinolone resistance protein NorA (Staphylococcus aureus); test: Inhibition of NorA in Staphylococcus aureus 8325-4 assessed as assessed as accumulation of compound at 3 uM by fluorescence assay; summary of the method: as §2
[10] = molecular target: T1, Quinolone resistance protein NorA (Staphylococcus aureus); test: Inhibition of NorA in Staphylococcus aureus 8325-4 assessed as accumulation of Berberine at 3 uM by fluorescence assay in presence of INF55; summary of the method: as §2
[11] = molecular target: T1, Quinolone resistance protein NorA (Staphylococcus aureus); test: Inhibition of NorA in Staphylococcus aureus K2378 overexpressing NorA assessed as accumulation of Berberine at 3 uM by fluorescence assay in presence of INF55; summary of the method: as §2
Staphylococcus aureus [12] = test: Antibacterial activity against wild-type Staphylococcus aureus 8325-4 after 18 hrs by two fold serial dilution method; format: functional; settings: 8325-4, 18 h; summary of the method: as §1
[13] = molecular target: T1, Quinolone resistance protein NorA (Staphylococcus aureus); test: Inhibition of NorA in Staphylococcus aureus K2378 overexpressing NorA assessed as ethidium bromide uptake at 3 uM by fluorescence assay in presence of INF55
Summary of the method: (§3)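 S. aureus was grown at 37°C to OD600 1.5, washed in PBS, then energised for 1 h at 37°C in PBS with 10 mM dextrose (OD ~0.8). Cells were washed and diluted to OD ~0.3 in PBS. Hybrid or INF55 was added before ethidium bromide, all at 3 μM. Fluorescence was read at ex 530/em 600 nm, with cell-free compound background subtracted. At least triplicate.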

[14] = molecular target: T1, Quinolone resistance protein NorA (Staphylococcus aureus); test: Inhibition of NorA in Staphylococcus aureus K2378 overexpressing NorA assessed as increase in ethidium bromide uptake at 3 uM by fluorescence assay in presence of INF55; summary of the method: as §3
[15] = molecular target: T1, Quinolone resistance protein NorA (Staphylococcus aureus); test: Inhibition of NorA in Staphylococcus aureus 8325-4 assessed as ethidium bromide uptake at 3 uM by fluorescence assay; summary of the method: as §3
[16] = molecular target: T1, Quinolone resistance protein NorA (Staphylococcus aureus); test: Inhibition of NorA in Staphylococcus aureus 8325-4 assessed as increase in ethidium bromide uptake at 3 uM by fluorescence assay in presence of INF55; summary of the method: as §3
Staphylococcus aureus [17] = test: Increase in ethidium bromide uptake in NorA-deficient Staphylococcus aureus K1758 at 3 uM by fluorescence assay in presence of INF55; format: functional, organism-based; summary of the method: as §3
Staphylococcus aureus [18] = test: Increase in ethidium bromide uptake in NorA-deficient Staphylococcus aureus K1758 at 3 uM by fluorescence assay; format: functional, organism-based; summary of the method: as §3
[19] = molecular target: T1, Quinolone resistance protein NorA (Staphylococcus aureus); test: Inhibition of NorA in Staphylococcus aureus K2378 overexpressing NorA assessed as ethidium bromide uptake at 3 uM by fluorescence assay; summary of the method: as §3
Enterococcus faecalis [20] = test: Antibacterial activity against Enterococcus faecalis infected in Caenorhabditis elegans assessed as organism survival at 20 uM; format: functional, organism-based
Summary of the method: (§4)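 Gravid glp-4(bn2) sek-1(km4) adults were bleached for eggs, hatched at 15°C for 2 days, then grown on E. coli HB101 at 25°C for 52 h. Sterile adults were infected on E. faecalis MMH594 lawns (kanamycin 80 μg/ml) for 15 h at 15°C. Worms were sorted 15 per well into 20% BHI, 60% M9, kanamycin, nystatin and 1% DMSO, then kept 5 days at 26.3°C. Survival was scored from bright-field images, with median survival (LT50) as the read-out.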

Enterococcus faecalis [21] = test: Antibacterial activity against Enterococcus faecalis infected in Caenorhabditis elegans assessed as organism survival at 8.6 uM; format: functional, organism-based; summary of the method: as §4

Compound | MIC (Staphylococcus aureus [1]) | MIC (Staphylococcus aureus [4]) | MIC (Staphylococcus aureus [12]) | inhibition [13] | inhibition [14] | inhibition [15] | inhibition [16] | Activity (Staphylococcus aureus [17]) | Activity (Staphylococcus aureus [18]) | inhibition [19] | Activity (Enterococcus faecalis [20]) | further results
COc1ccc2cc3[n+](cc2c1OC)CCc1cc2c(cc1-3)OCO2.[Cl-] [BERBERINE CHLORIDE] | 40 µM | > 650 µM | 325 µM |  |  |  |  |  |  |  |  | Activity [2]: Active; inhibition [3]: inactive; Activity (Staphylococcus aureus [5]): Active; Drug uptake (Staphylococcus aureus [6]): Active; Activity [7]: Active; inhibition [8]: inactive; inhibition [9]: Active; inhibition [10]: Active; inhibition [11]: Active
COc1ccc2c(Cc3ccccc3-c3cc4cc([N+](=O)[O-])ccc4[nH]3)c3[n+](cc2c1OC)CCc1cc2c(cc1-3)OCO2 | 9.4 µM | 18.8 µM | 9.4 µM |  |  |  |  |  |  |  |  | 
COc1ccc2c(Cc3cccc(-c4cc5cc([N+](=O)[O-])ccc5[nH]4)c3)c3[n+](cc2c1OC)CCc1cc2c(cc1-3)OCO2 | 20.1 µM | 20.1 µM | 20.1 µM | inactive | Active | Active | Active | Active | Active | Active | Active | 
CN[C@H](CC(C)C)C(=O)N[C@H]1C(=O)N[C@@H](CC(N)=O)C(=O)N[C@H]2C(=O)N[C@H]3C(=O)N[C@H](C(=O)N[C@H](C(=O)O)c4cc(O)cc(O)c4-c4cc3ccc4O)[C@H](O)c3ccc(c(Cl)c3)Oc3cc2cc(c3O[C@@H]2O[C@H](CO)[C@@H](O)[C@H](O)[C@H]2O[C@H]2C[C@](C)(N)[C@H](O)[C@H](C)O2)Oc2ccc(cc2Cl)[C@H]1O |  |  |  |  |  |  |  |  |  |  |  | Activity (Enterococcus faecalis [21]): Active
COc1ccc2c(Cc3ccc(-c4cc5cc([N+](=O)[O-])ccc5[nH]4)cc3)c3[n+](cc2c1OC)CCc1cc2c(cc1-3)OCO2 | 20.1 µM | 40.2 µM | 40.2 µM | inactive | Active | Active | Active | Active | Active | Active | Active | 
